Test results taken from ChEMBL document CHEMBL4138243, “Synthesis, biological evaluation, and metabolic stability of phenazine derivatives as antibacterial agents” (Eur J Med Chem, 2018).
Values after ≈ are worked out from the molar mass of the structure shown. Active and inactive are the calls of the source. No cut-off for these calls is given here.

What was measured:
[1] = test system: Staphylococcus aureus; test: Antibacterial activity against methicillin-resistant Staphylococcus aureus USA300 JE2 after 24 hrs by broth microdilution method; type: functional; conditions: USA300 JE2, 24 h
Procedure, shortened: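 Broth microdilution. Test material taken from a 1 mg/mL DMSO stock and serially diluted 2-fold in Mueller Hinton broth containing 5% DMSO. Wells inoculated with a direct colony suspension at 0.5 McFarland, then incubated statically at 37 °C for 24 h. MIC is the lowest concentration with no growth, read by eye and by OD600. Vancomycin and gentamicin as positive controls. Run in triplicate.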

[2] = test system: Escherichia coli; test: Antibacterial activity against Escherichia coli K-12 after 24 hrs by broth microdilution method; type: functional
Procedure, shortened: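 Broth microdilution per ASM Clinical Microbiology Procedures Handbook (3rd ed.); 1 mg/mL DMSO stock serially 2-fold diluted in Mueller Hinton broth with 5% DMSO; inoculum from direct colony suspension at 0.5 McFarland; static incubation 37 °C, 24 h. MIC = lowest concentration without visible growth (eye and OD600). Vancomycin and gentamicin positive controls, medium negative control; triplicate.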

[3] = test system: Staphylococcus aureus; test: Antibacterial activity against methicillin-resistant Staphylococcus aureus USA300 JE2 at 10 times MIC after 6 days by Kirby Bauer method; type: functional, organism-based
Procedure, shortened: (§1)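 Mutant-resistance disc assay. Culture grown in Mueller Hinton broth for 4 h, diluted to 1.5 × 10^8 CFU/mL (0.5 McFarland) and spread on Mueller Hinton agar. 6 mm paper discs loaded with compound in DMSO at 10 × MIC. Plates at 37 °C. Inhibition zone diameter read at 24 h. Plates then kept 6 days and checked for colonies growing inside the zone.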

[4] = Metabolic stability in human liver S9 fraction at 1 uM after 5 to 60 mins by LC-MS/MS method; type: ADME, subcellular; conditions: s9, 1 µM
Procedure, shortened: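 Compounds incubated with human liver S9 fraction, covering phase I and phase II enzymes; depletion followed over incubation time as percent remaining. Mean ± S.D., n = 3.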

[5] = test system: Staphylococcus aureus; test: Induction of biofilm dispersion of methicillin-resistant Staphylococcus aureus USA300 JE2 at MIC after 24 hrs by crystal violet staining-based assay relative to control; type: functional
Procedure, shortened: (§2)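 Preformed-biofilm dispersion. Gelatin-coated wells seeded with 1 × 10^6 CFU/mL in TSB with 0.5% glucose and grown 24 h at 37 °C. Medium replaced with 2-fold dilutions in fresh TSB with 0.5% glucose, then a further 24 h at 37 °C. Biofilm fixed with methanol, stained with 0.1% crystal violet, dissolved in methanol:acetic acid:water 4:1:5 and read at OD540.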

[6] = test system: Staphylococcus aureus; test: Induction of membrane damage of methicillin-resistant Staphylococcus aureus USA300 JE2 at MIC after 18 hrs by propidium iodide staining-based flow cytometric method; type: functional, organism-based
Procedure, shortened: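 Flow cytometry membrane-permeability assay. […] Propidium iodide stock at 1 mg/mL added, held 15–20 min in the dark, then cells washed three times and resuspended in PBS. Controls: PI-stained untreated cells and cells treated with 70% ethanol.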

[7] = test system: Staphylococcus aureus; test: Induction of biofilm dispersion of methicillin-resistant Staphylococcus aureus USA300 JE2 at 2 times MIC after 24 hrs by crystal violet staining-based assay relative to control; type: functional; procedure, shortened: as §2
[8] = Cytotoxicity against HCEC after 24 hrs by MTT assay; design: species or system Homo sapiens
Procedure, shortened: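 HCEC cells grown in HCEC medium at 37 °C in a hypoxia chamber, seeded 6000 cells/well, left 24 h, then exposed 24 h to 200, 100, 50, 25, 12.5, 6.25 or 0 (vehicle) µg/mL. MTT added from a 2 mg/mL stock for 2 h, formazan dissolved in DMSO, absorbance read at 570 nm.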

[9] = test system: Staphylococcus aureus; test: Inhibition of biofilm formation of methicillin-resistant Staphylococcus aureus USA300 JE2 at MIC after 24 hrs by crystal violet staining-based assay relative to control; type: functional
Procedure, shortened: (§3)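 Biofilm formation inhibition. Gelatin-coated wells received 2-fold dilutions in TSB with 0.5% glucose plus cells at 2 × 10^6 CFU/mL from fresh culture. Incubated at 37 °C for 24 h. Wells gently rinsed, stained with 0.1% crystal violet for 10 min, destained in methanol:acetic acid:water 4:1:5 and read at OD540.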

[10] = Stability in tris buffer at pH 7.4 at 1 uM after 2 hrs by LC-MS/MS method; type: physicochemical; conditions: pH 7.4, 2 h
Procedure, shortened: (§4)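 Stability tested in simulated gastric fluid (pH 1.2), simulated intestinal fluid (pH 6.8) and 50 mM tris buffer (pH 7.4) using literature protocols.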

[11] = test system: Galleria mellonella; test: Toxicity in Galleria mellonella larvae assessed as decrease in survival at 0.5 times MIC after 96 hrs; type: organism-based; conditions: in vivo
[12] = test system: Staphylococcus aureus; test: Bacteriostatic activity against methicillin-resistant Staphylococcus aureus USA300 JE2 at 3 times MIC after 1 to 24 hrs by time killing assay; type: functional, organism-based
Procedure, shortened: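 Time-kill. Culture grown in Mueller Hinton broth at 37 °C for 6 h, adjusted to about 7.5 × 10^6 CFU/mL and exposed to 3 × MIC at 37 °C. Samples taken at 0, 1, 2, 3, 4, 6 and 24 h, serially diluted 10-fold in 0.9% saline and plated on Mueller Hinton agar for 24 h at 37 °C. Colonies counted and plotted as log CFU/mL. Triplicate.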

[13] = Stability in simulated gastric fluid at pH1.2 at 1 uM after 2 hrs by LC-MS/MS method; type: ADME; conditions: simulated gi fluid, pH 1.2, 2 h; procedure, shortened: as §4
[14] = test system: Escherichia coli; test: Induction of membrane damage of Escherichia coli K-12 at 2 times MIC after 18 hrs by transmission electron microscopic method; type: functional, organism-based
[15] = test system: Staphylococcus aureus; test: Antibacterial activity against methicillin-resistant Staphylococcus aureus USA300 JE2 at 10 times MIC after 24 hrs by Kirby Bauer method; type: functional; procedure, shortened: as §1
[16] = test system: Staphylococcus aureus; test: Induction of membrane damage of methicillin-resistant Staphylococcus aureus USA300 JE2 at 2 times MIC after 18 hrs by transmission electron microscopic method; type: functional, organism-based
Procedure, shortened: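 TEM. […] Cells washed three times in PBS, then fixed in 2% glutaraldehyde with 2% paraformaldehyde in 0.1 M phosphate buffer.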

[17] = Stability in simulated intestinal fluid at pH 6.8 at 1 uM after 2 hrs by LC-MS/MS method; type: ADME; conditions: simulated gi fluid, pH 6.8, 2 h; procedure, shortened: as §4
[18] = test system: Staphylococcus aureus; test: Antibacterial activity against methicillin-resistant Staphylococcus aureus USA300 JE2 at 10 ug after 24 hrs by Kirby Bauer method; type: functional; conditions: USA300 JE2, 24 h, read-out: DIZ
Procedure, shortened: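 Disc diffusion reference, streptomycin 10 µg. 0.5 McFarland inoculum spread on Mueller Hinton agar with 6 mm discs. Incubated at 37 °C and inhibition zone diameter measured after 24 h.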

[19] = test system: Staphylococcus aureus; test: Inhibition of biofilm formation of methicillin-resistant Staphylococcus aureus USA300 JE2 at 8 times MIC after 24 hrs by crystal violet staining-based assay relative to control; type: functional; procedure, shortened: as §3
[20] = Toxicity in Galleria mellonella larvae assessed as survival at 3 ug/ml after 96 hrs relative to control; type: organism-based; conditions: in vivo
[21] = test system: Staphylococcus aureus; test: Induction of biofilm dispersion of methicillin-resistant Staphylococcus aureus USA300 JE2 at 1 to 32 ug/ml after 24 hrs by crystal violet staining-based assay relative to control; type: functional, organism-based; procedure, shortened: as §2

| Compound | MIC [1] [µg/mL] | MIC ([2]; K-12, 24 h) [µg/mL] | further results |
| --- | --- | --- | --- |
| COC(=O)c1cccc2nc3cc(OC)cc(Br)c3nc12 | 128 (≈ 369 µM) | 128 (≈ 369 µM) | – |
| COC(=O)c1cccc2nc3cc(Br)cc(OC)c3nc12 | 128 (≈ 369 µM) | 128 (≈ 369 µM) | – |
| COC(=O)c1cccc2nc3cc(OC)ccc3nc12 | 128 (≈ 477 µM) | 64 (≈ 239 µM) | – |
| COc1ccc(OC)c2nc3c(C(=O)O)cccc3nc12 | 64 (≈ 225 µM) | 64 (≈ 225 µM) | – |
| O=C(NO)c1cccc2nc3cccc(Cl)c3nc12 | 32 (≈ 117 µM) | 128 (≈ 468 µM) | – |
| O=C(Nc1nnn[nH]1)c1cccc2nc3cccc(Cl)c3nc12 | 32 (≈ 98.2 µM) | 128 (≈ 393 µM) | – |
| COc1cc(Br)c2nc3c(C(=O)O)cccc3nc2c1 | 64 (≈ 192 µM) | 256 (≈ 768 µM) | – |
| O=C(O)c1cccc2nc3c(Cl)ccc(Cl)c3nc12 | 64 (≈ 218 µM) | 128 (≈ 437 µM) | – |
| N#CNC(=O)c1cccc2nc3cccc(F)c3nc12 | 128 (≈ 481 µM) | 128 (≈ 481 µM) | – |
| CS(=O)(=O)NC(=O)c1cccc2nc3c(Cl)ccc(Cl)c3nc12 | 16 (≈ 43.2 µM) | 64 (≈ 173 µM) | Activity [3]: Active; Stability [4]: Stable; Activity [5]: 42%; Activity [6]: inactive; Activity [7]: 61%; IC50 [8]: 208 µM; inhibition (INH) [9]: 82%; Stability [10]: Stable; Activity [11]: Non-Toxic; Activity [12]: Active; Stability [13]: Stable; Activity [14]: inactive; diameter of the inhibition zone (DIZ) [15]: 19 mm; Activity [16]: inactive; Stability [17]: Stable |
| CN(C(=O)c1cccc2nc3ccccc3nc12)S(C)(=O)=O | 256 (≈ 812 µM) | 128 (≈ 406 µM) | – |
| CS(=O)(=O)NC(=O)c1cccc2nc3ccccc3nc12 | 128 (≈ 425 µM) | 128 (≈ 425 µM) | – |
| CN[C@@H]1[C@H](O[C@H]2[C@H](O[C@H]3[C@H](O)[C@@H](O)[C@H](N=C(N)N)[C@@H](O)[C@@H]3N=C(N)N)O[C@@H](C)[C@]2(O)C=O)O[C@@H](CO)[C@H](O)[C@H]1O [STREPTOMYCIN] | – | – | zone of inhibition at 10 µg/disc [18]: 18 mm |
| CS(=O)(=O)NC(=O)c1cccc2nc3cccc(Cl)c3nc12 | 2 (≈ 5.96 µM) | 128 (≈ 381 µM) | Activity [3]: Active; Stability [4]: Stable; Activity [6]: inactive; inhibition (INH) [19]: 90%; Stability [10]: Stable; survival at 96 h [20]: 70%; Stability [13]: Stable; Activity [21]: inactive; Activity [14]: inactive; diameter of the inhibition zone (DIZ) [15]: 16 mm; Activity [16]: inactive; Stability [17]: Stable |
| COC(=O)c1cccc2nc3c(Cl)ccc(Cl)c3nc12 | 128 (≈ 417 µM) | 64 (≈ 208 µM) | – |
| CS(=O)(=O)NC(=O)c1cccc2nc3cccc(F)c3nc12 | 64 (≈ 200 µM) | 128 (≈ 401 µM) | – |
| COc1cc(Br)cc2nc3cccc(C(=O)O)c3nc12 | 128 (≈ 384 µM) | 128 (≈ 384 µM) | – |
| COc1ccc(Br)c2nc3c(C(=O)NC#N)cccc3nc12 | 256 (≈ 717 µM) | 32 (≈ 89.6 µM) | – |
| COC(=O)c1cccc2nc3cccc(OC)c3nc12 | 128 (≈ 477 µM) | 128 (≈ 477 µM) | – |
| CC(C)(C)[Si](C)(C)ON | – | – | Activity [3]: Active; diameter of the inhibition zone (DIZ) [15]: 11 mm |
| NC(=O)c1cccc2nc3cccc(Cl)c3nc12 | > 256 | 128 (≈ 497 µM) | – |
| COc1ccc(Br)c2nc3c(C(=O)O)cccc3nc12 | 128 (≈ 384 µM) | 64 (≈ 192 µM) | – |
| NC(=O)c1cccc2nc3c(Cl)ccc(Cl)c3nc12 | 128 (≈ 438 µM) | 32 (≈ 110 µM) | – |
| N#Cc1cccc2nc3cccc(Cl)c3nc12 | > 256 | 64 (≈ 267 µM) | – |
| Cc1cccc2nc3cccc(C(=O)NS(C)(=O)=O)c3nc12 | 32 (≈ 101 µM) | 32 (≈ 101 µM) | Activity [3]: Active |
| CN(C(=O)c1cccc2nc3cccc(Cl)c3nc12)S(C)(=O)=O | > 256 | 64 (≈ 183 µM) | – |
| COc1ccc2nc3c(C(=O)O)cccc3nc2c1 | 256 (≈ 1010 µM) | 64 (≈ 252 µM) | – |
| N#CNC(=O)c1cccc2nc3cccc(Cl)c3nc12 | 128 (≈ 453 µM) | 128 (≈ 453 µM) | – |
| COc1ccc(Br)c2nc3c(C(=O)NS(C)(=O)=O)cccc3nc12 | 128 (≈ 312 µM) | 64 (≈ 156 µM) | – |
| GENTAMICIN | – | – | MIC [2]: 0.25 µg/mL |
